Results as given in ChEMBL document CHEMBL3632502, “Bivalent ligands incorporating curcumin and diosgenin as multifunctional compounds against Alzheimer's disease” (Bioorg Med Chem, 2015).
The source made the active and inactive calls. The rule behind the calls is not given here.

How the values were obtained:
MC65 [1] = experiment: (§1) Neuroprotective activity against tetracycline deficiency-mediated cell viability loss in human MC65 cells at 1 uM after 72 hrs by MTT assay relative to control; type: functional
How it was run: (§2)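 MC65 cells washed twice in PBS, seeded in Opti-MEM at 4×10^4 cells/well, treated at 37 °C under +TC or −TC for 72 h. MTT (5 mg/mL in PBS) added for 4 h, formazan dissolved in DMSO, A570 read. Viability expressed as percent of +TC control; EC50 from concentration series, SEM.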

[2] = Metal chelating activity assessed as compound-Cu2+ complex formation at 50 uM after 10 mins by UV-vis spectra analysis; type: physicochemical
How it was run: (§3)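 Compound (50 μM) mixed with CuSO4, FeCl2 or ZnCl2 (50 μM) in deionized water, kept 10 min at room temperature, then UV absorption spectrum recorded from 200 to 600 nm.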

[3] = biological target: Amyloid-beta precursor protein (Homo sapiens) (UniProt P05067); experiment: Inhibition of amyloid beta42 (unknown origin) aggregation after 48 hrs by ThT assay
How it was run: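 Aβ42 (25 μM in PBS pH 7.4, 9 μL) mixed with 1 μL of compound in DMSO (0.01–100 μM solutions), triplicates with solvent control, incubated dark at room temperature 48 h. Then 5 μM ThT in 50 mM glycine pH 8.0 added; fluorescence read at ex 446/em 490 nm, with no-ThT background subtracted.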

MC65 [4] = experiment: Effect on tetracycline deficiency-induced total amyloid beta42 level in human MC65 cells at 0.1 to 1 uM after 48 hrs by ELISA; type: functional, cell-based
How it was run: (§4)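 MC65 cells in Opti-MEM (4×10^4 cells/well) treated at 37 °C under +TC or −TC for 48 h. Conditioned medium captured on BNT77-coated plates overnight at 4 °C, detected with HRP-BA27 (Aβ40) or HRP-BC05 (Aβ42) for 1 h at room temperature, TMB 30 min, A450. Values in pM from Aβ standard calibration curves.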

[5] = Neuroprotective activity against tetracycline deficiency-mediated cell viability loss in human MC65 cells after 72 hrs by MTT assay; type: functional, cell-based; details: MC65, 72 h; how it was run: as §2
MC65 [6] = experiment: Antioxidant activity in human MC65 cells assessed as decrease in tetracycline deficiency-mediated reactive oxygen species formation at 0.3 uM after 48 hrs by DCFH-DA probe-based flow cytometric analysis; type: functional, cell-based
How it was run: (§5)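 MC65 cells washed in PBS, resuspended in Opti-MEM, seeded at 2×10^6 cells/well, treated at 37 °C with or without TC (1 μg/mL in culture medium) for 48 h. Harvested cells washed in cold PBS, loaded with 25 μM DCFH-DA in PBS for 1 h in the dark, and analysed by flow cytometry. Fluorescence expressed as percent of control.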

[7] = Metal chelating activity assessed as compound-Fe2+ complex formation at 50 uM after 10 mins by UV-vis spectra analysis; type: physicochemical; how it was run: as §3
[8] = Metal chelating activity assessed as compound-Zn2+ complex formation at 50 uM after 10 mins by UV-vis spectra analysis; type: physicochemical; how it was run: as §3
[9] = biological target: Amyloid-beta precursor protein (Homo sapiens) (UniProt P05067); experiment: Binding affinity to amyloid beta in human MC65 cells assessed as inhibition of tetracycline deficiency-induced amyloid beta oligomerization after 48 hrs by Western blot analysis; type: cell-based
How it was run: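 MC65 cells in Opti-MEM (2×10^6 cells/well) treated at 37 °C under +TC or −TC for 48 h, then lysed by sonication in Tricine buffer. Supernatant protein (20.0 μg, Bradford-quantified) run on Tris-Tricine SDS-PAGE and blotted to PVDF. Probed with 6E10 overnight at 4 °C, HRP secondary, chemiluminescence; α-tubulin loading control. Total oligomers quantified, n=6, SEM.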

MC65 [10] = experiment: Effect on tetracycline deficiency-induced total amyloid beta40 level in human MC65 cells at 0.1 to 1 uM after 48 hrs by ELISA; type: functional, cell-based; how it was run: as §4
[11] = as §1; type: functional; how it was run: as §2
MC65 [12] = experiment: Antioxidant activity in human MC65 cells assessed as decrease in tetracycline deficiency-mediated reactive oxygen species formation at 0.1 uM after 48 hrs by DCFH-DA probe-based flow cytometric analysis; type: functional, cell-based; how it was run: as §5

Amyloid-beta precursor protein (Homo sapiens), sequence (P05067 whole entry): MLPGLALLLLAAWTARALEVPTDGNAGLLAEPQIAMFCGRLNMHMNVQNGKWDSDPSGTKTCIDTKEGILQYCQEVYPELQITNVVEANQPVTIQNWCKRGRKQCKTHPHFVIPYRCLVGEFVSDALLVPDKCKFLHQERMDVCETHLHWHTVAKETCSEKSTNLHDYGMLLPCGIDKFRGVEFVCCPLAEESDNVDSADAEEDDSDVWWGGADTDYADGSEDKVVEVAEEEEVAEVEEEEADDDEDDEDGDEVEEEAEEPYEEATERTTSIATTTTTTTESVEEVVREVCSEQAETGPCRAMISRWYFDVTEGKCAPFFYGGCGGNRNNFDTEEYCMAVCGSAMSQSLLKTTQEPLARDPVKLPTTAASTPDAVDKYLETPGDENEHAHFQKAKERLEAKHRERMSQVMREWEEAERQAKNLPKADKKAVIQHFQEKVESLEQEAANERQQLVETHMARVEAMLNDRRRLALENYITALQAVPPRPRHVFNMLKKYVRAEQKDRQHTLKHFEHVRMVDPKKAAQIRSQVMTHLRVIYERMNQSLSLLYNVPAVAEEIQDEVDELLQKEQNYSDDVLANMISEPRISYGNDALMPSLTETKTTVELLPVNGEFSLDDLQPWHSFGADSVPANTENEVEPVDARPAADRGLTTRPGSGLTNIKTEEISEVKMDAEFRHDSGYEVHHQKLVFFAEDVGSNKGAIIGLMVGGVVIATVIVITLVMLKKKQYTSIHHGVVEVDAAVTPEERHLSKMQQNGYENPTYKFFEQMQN

For `COC(=O)CCC(=O)NCCOCCOCCn1cc(C/C(C(=O)/C=C/c2ccc(O)c(OC)c2)=C(O)\C=C\c2ccc(O)c(OC)c2)nn1`, the Activity (MC65 [1]) was “inactive”.

For `COc1cc(/C=C/C(=O)/C(Cc2cn(CCCCC(=O)NCCOCCOCCOCC(=O)O[C@H]3CC[C@@]4(C)C(=CC[C@H]5[C@@H]6C[C@@H]7O[C@]8(CC[C@@H](C)CO8)[C@@H](C)[C@@H]7[C@@]6(C)CC[C@@H]54)C3)nn2)=C(O)/C=C/c2ccc(O)c(OC)c2)ccc1O`, the Activity [2] was “Not Active”, the inhibition [3] was “Dose-dependent effect” and the Activity (MC65 [4]) was “inactive”. For the same molecule, the EC50 [5] was 232 nM, the Activity (MC65 [6]) was “Active” and the Activity [7] was “Not Active”. For the same molecule, the Activity [8] was “Not Active”, the inhibition [9] was “Dose-dependent effect” and the Activity (MC65 [10]) was “inactive”. The Activity [11] was “>=80%”.

In the case of `COc1cc(/C=C/C(=O)/C(Cc2cn(CCCCCCCCCC(=O)NCCOCCOCCOCC(=O)O[C@H]3CC[C@@]4(C)C(=CC[C@H]5[C@@H]6C[C@@H]7O[C@]8(CC[C@@H](C)CO8)[C@@H](C)[C@@H]7[C@@]6(C)CC[C@@H]54)C3)nn2)=C(O)/C=C/c2ccc(O)c(OC)c2)ccc1O`, the EC50 [5] is reported as 309 nM.

With `COc1cc(/C=C/C(=O)CC(=O)/C=C/c2ccc(O)c(OC)c2)ccc1O` the Activity (MC65 [1]) was “inactive”.

In the case of `COc1cc(/C=C/C(=O)/C(Cc2cn(CCCCCC(=O)NCCOCCOCCOCC(=O)O[C@H]3CC[C@@]4(C)C(=CC[C@H]5[C@@H]6C[C@@H]7O[C@]8(CC[C@@H](C)CO8)[C@@H](C)[C@@H]7[C@@]6(C)CC[C@@H]54)C3)nn2)=C(O)/C=C/c2ccc(O)c(OC)c2)ccc1O`, the EC50 [5] is reported as 381 nM and the Activity [11] is reported as “>=80%”.

For `COc1cc(/C=C/C(=O)/C(Cc2cn(CCOCCOCCNC(=O)CCC(=O)O[C@H]3CC[C@@]4(C)C(=CC[C@H]5[C@@H]6C[C@@H]7O[C@]8(CC[C@@H](C)CO8)[C@@H](C)[C@@H]7[C@@]6(C)CC[C@@H]54)C3)nn2)=C(O)/C=C/c2ccc(O)c(OC)c2)ccc1O`, the Activity [2] was “Not Active”, the inhibition [3] was “Dose-dependent effect” and the Activity (MC65 [4]) was “inactive”. The EC50 [5] was 112 nM, the Activity [7] was “Not Active” and the Activity [8] was “Not Active”. The Activity (MC65 [12]) was “Active”, the inhibition [9] was “Dose-dependent effect” and the Activity (MC65 [10]) was “inactive”. The Activity [11] was “>=80%”.

With `COc1cc(/C=C/C(=O)/C(Cc2cn(CCCCCCCCCCCC(=O)NCCOCCOCCOCC(=O)O[C@H]3CC[C@@]4(C)C(=CC[C@H]5[C@@H]6C[C@@H]7O[C@]8(CC[C@@H](C)CO8)[C@@H](C)[C@@H]7[C@@]6(C)CC[C@@H]54)C3)nn2)=C(O)/C=C/c2ccc(O)c(OC)c2)ccc1O` the EC50 [5] was 4620 nM.

With `CCCCCC(=O)O[C@H]1CC[C@@]2(C)C(=CC[C@@H]3[C@@H]4C[C@@H]5O[C@]6(CC[C@@H](C)CO6)[C@@H](C)[C@@H]5[C@@]4(C)CC[C@@H]32)C1` the Activity (MC65 [1]) was “inactive”.

In the case of `CC(C)Cc1cn(CCOCCOCCNC(=O)CCC(=O)O[C@H]2CC[C@@]3(C)C(=CC[C@H]4[C@@H]5C[C@@H]6O[C@]7(CC[C@@H](C)CO7)[C@@H](C)[C@@H]6[C@@]5(C)CC[C@@H]43)C2)nn1`, the Activity (MC65 [1]) is reported as “inactive”.

In the case of `C[C@@H]1CC[C@@]2(OC1)O[C@H]1C[C@H]3[C@@H]4CC=C5C[C@@H](O)CC[C@]5(C)[C@H]4CC[C@]3(C)[C@H]1[C@@H]2C`, the Activity (MC65 [1]) is reported as “inactive”.

In the case of `COc1cc(/C=C/C(=O)/C(Cc2cn(CCCCCCCC(=O)NCCOCCOCCOCC(=O)O[C@H]3CC[C@@]4(C)C(=CC[C@H]5[C@@H]6C[C@@H]7O[C@]8(CC[C@@H](C)CO8)[C@@H](C)[C@@H]7[C@@]6(C)CC[C@@H]54)C3)nn2)=C(O)/C=C/c2ccc(O)c(OC)c2)ccc1O`, the EC50 [5] is reported as 1040 nM and the Activity [11] is reported as “>=80%”.
